Data: ChEMBL document CHEMBL4033606, “Ulapualides C-E Isolated from a Hawaiian Hexabranchus sanguineus Egg Mass” (J Nat Prod, 2017)
Calls of active or inactive are those of the source. The rule behind the calls is not given here.

What was measured:
A549 = experiment: Cytotoxicity against human A549 cells incubated for 72 hrs by CyQuant NF cell proliferation assay; assay type: functional, cell-based; conditions: A549, 72 h
Outline: (§1)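 Cells seeded at 4,000 per well and treated 20 h later with serially diluted compounds for 72 h at 37 °C, 5% CO2. Medium containing penicillin 100 U/mL and streptomycin 100 μg/mL. Medium then replaced with CyQuant NF dye-binding solution for 60 min at 37 °C and fluorescence read on a plate reader. Triplicates in two independent trials. IC50 reported. In the second trial, sample concentration was set by colorimetry against a standard curve.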

DU-145 = experiment: Cytotoxicity against human DU145 cells incubated for 72 hrs by CyQuant NF cell proliferation assay; assay type: functional, cell-based; conditions: DU-145, 72 h; outline: as §1
MDA-MB-231 = experiment: Cytotoxicity against human MDA-MB-231 cells incubated for 72 hrs by CyQuant NF cell proliferation assay; assay type: functional, cell-based; conditions: MDA-MB-231, 72 h; outline: as §1
[1] = target: Beta-secretase 1 (Homo sapiens) (UniProt P56817); experiment: Inhibition of BACE1 (unknown origin) up to 30 uM
Sequence of Beta-secretase 1 (Homo sapiens) (P56817 whole entry): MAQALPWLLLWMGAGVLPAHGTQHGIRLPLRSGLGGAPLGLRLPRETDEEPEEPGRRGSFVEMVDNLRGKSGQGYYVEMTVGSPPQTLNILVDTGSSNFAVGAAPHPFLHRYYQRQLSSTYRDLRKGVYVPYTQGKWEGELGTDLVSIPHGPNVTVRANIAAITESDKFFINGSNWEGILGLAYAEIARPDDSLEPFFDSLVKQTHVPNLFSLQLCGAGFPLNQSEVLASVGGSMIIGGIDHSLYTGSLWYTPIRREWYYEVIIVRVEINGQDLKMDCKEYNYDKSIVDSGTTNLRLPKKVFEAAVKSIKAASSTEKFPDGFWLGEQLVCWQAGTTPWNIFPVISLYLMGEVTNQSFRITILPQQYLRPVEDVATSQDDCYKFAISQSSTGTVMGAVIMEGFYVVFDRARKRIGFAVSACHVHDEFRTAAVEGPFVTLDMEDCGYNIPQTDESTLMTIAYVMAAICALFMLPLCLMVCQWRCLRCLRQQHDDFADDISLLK

| Structure (SMILES) | IC50 (A549) | IC50 (DU-145) | IC50 (MDA-MB-231) | inhibition [1] |
| --- | --- | --- | --- | --- |
| COC(CC1OC(=O)CC(O)CCCC(=O)CC(C)c2coc(n2)-c2coc(n2)-c2coc(n2)/C=C/CC(OC)C1C)C(C)CCC(O)C(C)C(OC(C)=O)C(C)/C=C/N(C)C=O (stereo unspecified) | 600 to 680 nM | 760 to 850 nM | 580 to 760 nM | – |
| CO[C@H]1C/C=C/c2nc(co2)-c2nc(co2)-c2nc(co2)[C@@H](C)CC(=O)CCC[C@H](O)CC(=O)O[C@@H](C[C@H](OC)[C@@H](C)CCC(=O)[C@H](C)[C@H](OC(C)=O)[C@H](C)/C=C/N(C)C=O)[C@@H]1C | 280 to 290 nM | 250 to 260 nM | 230 to 250 nM | inactive |
| COCC(OC)C(=O)OC(CCC(C)C(CC1OC(=O)CC(O)CCCC(=O)CC(C)c2coc(n2)-c2coc(n2)-c2coc(n2)/C=C/CC(OC)C1C)OC)C(C)C(OC(C)=O)C(C)/C=C/N(C)C=O (stereo unspecified) | 260 to 330 nM | 280 to 340 nM | 290 nM | inactive |
